This data set is classed as in vivo, Sprague-Dawley rats. The conditions noted are these: 5 mg/kg p.o. A digest of the protocol:
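8-week-old male WT and CRISPR/Cas9 Slco1b2 KO SD rats, fasted 12 h, given the OATP1B2 probe substrate as a CMC-Na suspension intragastrically. Plasma underwent ethyl acetate liquid–liquid extraction with mebendazole internal standard, then positive-ESI LC–MS/MS. Parameters were derived by non-compartmental analysis.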

From publication PMC7276679 (Acta Pharmaceutica Sinica. B, 2019) come the findings set out here.

In general, AUC(0-inf) refers to total exposure, with the tail of the curve extrapolated. A word on the AUC(0-t): it is the area under the concentration-time curve up to a stated or last time point. Read a high AUC(0-t) as more exposure. A word on the CL/F: it is the apparent clearance, not corrected for the fraction that reaches the circulation. As a reminder, the Cmax is the maximum level reached in the sampled fluid or tissue. One may read the MRT last as a mean duration of stay, worked out from the concentration-time curve. The term Tmax denotes the time at which the peak concentration occurs. By Vd/F is commonly meant the apparent distribution volume after extravascular dosing. A word on the half-life: it is the time in which the quantity being followed falls by half. A high value points to slow loss.

With `O=C(O)C[C@H](O)C[C@H](O)/C=C/c1c(C2CC2)nc2ccccc2c1-c1ccc(F)cc1` [pitavastatin, Pitavastatin], where the note is “KO vs WT rats”, the “decrease of CL/F in KO rats compared with WT rats” value is on record as 38.5%, the “decrease of Vd/F in KO rats compared with WT rats” value worked out at 39.8%, the “increase of AUC0–24 h in KO rats compared with WT rats” value is reported as 68.8% and the “increase of AUC0–inf in KO rats compared with WT rats” value came out at 68.8%. Also, where the note is “male, Sprague-Dawley, rat, plasma, po, 5 mg/kg, AUC0–inf, Slco1b2 KO male rats, mean ± SD, n = 6”, the AUC(0-inf) is 3440 ± 1050 ng·h/mL. This compound also registered an AUC(0-t) (male, Sprague-Dawley, rat, plasma, po, 5 mg/kg, AUC0–t, Slco1b2 KO male rats, mean ± SD, n = 6) of 3410 ± 1040 ng·h/mL. For the same compound, the CL/F (male, Sprague-Dawley, rat, plasma, po, 5 mg/kg, CL/F, Slco1b2 KO male rats, mean ± SD, n = 6) is 26 mL/min/kg. The same compound had a Cmax (male, Sprague-Dawley, rat, plasma, po, 5 mg/kg, Cmax, Slco1b2 KO male rats, mean ± SD, n = 6) of 1000 ± 336 ng/mL. The MRT last (male, Sprague-Dawley, rat, plasma, po, 5 mg/kg, MRT0–t, Slco1b2 KO male rats, mean ± SD, n = 6) was found to be 3.65 ± 0.89 h. The Tmax (male, Sprague-Dawley, rat, plasma, po, 5 mg/kg, Tmax, Slco1b2 KO male rats, mean ± SD, n = 6) turned out to be 2.08 ± 0.97 h. Where the note is “male, Sprague-Dawley, rat, plasma, po, 5 mg/kg, Vd/F, Slco1b2 KO male rats, mean ± SD, n = 6”, this compound came in with a Vd/F of 6.58 ± 1.9 L/kg. Besides, the half-life (male, Sprague-Dawley, rat, plasma, po, 5 mg/kg, t1/2, Slco1b2 KO male rats, mean ± SD, n = 6) is 2.92 ± 0.43 h.
